Assay results reported in ChEMBL document CHEMBL1156638, “Antibacterial cannabinoids from Cannabis sativa: a structure-activity study” (2008).
Converted amounts (≈) assume the structure as drawn.

Assays:
Assay type in all cases: functional
[1] = system: Staphylococcus aureus; assay: Antibacterial activity against […] Staphylococcus aureus SA1199B after 18 hrs
In short: (§1)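 Broth microdilution in Mueller-Hinton broth adjusted to 20 mg/L Ca2+ and 10 mg/L Mg2+. Overnight cultures diluted in 0.9% saline to 5 ×10^5 cfu against a MacFarland standard. Compounds serially diluted twofold, inoculum added, incubated 37 °C for 18 h. DMSO (3.125%) control included. MIC taken as lowest concentration with no visible growth, done in duplicate. MTT (5 mg/mL methanolic) used.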

[2] = system: Staphylococcus aureus; assay: Antibacterial activity against tetracycline-resistant Staphylococcus aureus XU212 after 18 hrs; conditions: XU212, 18 h; in short: as §1
[3] = system: Staphylococcus aureus; assay: Antibacterial activity against macrolide-resistant Staphylococcus aureus RN4220 after 18 hrs; conditions: RN4220, 18 h; in short: as §1
[4] = system: Staphylococcus aureus; assay: Antibacterial activity against […] Staphylococcus aureus ATCC 25923 after 18 hrs; conditions: ATCC 25923, 18 h; in short: as §1
[5] = system: Staphylococcus aureus; assay: Antibacterial activity against epidemic methicillin-resistant Staphylococcus aureus 15 after 18 hrs; in short: as §1
[6] = system: Staphylococcus aureus; assay: Antibacterial activity against epidemic methicillin-resistant Staphylococcus aureus 16 after 18 hrs; in short: as §1

CCCCCc1cc(O)c(C/C=C(\C)CCC=C(C)C)c(O)c1C(=O)OC
MIC [1]: 64 µg/mL (≈ 171 µM)
MIC [2]: 64 µg/mL (≈ 171 µM)

C=C(C)[C@@H]1CCC(C)=C[C@H]1c1c(O)cc(CCCCC)c(C(=O)OC)c1O
MIC [1]: > 128 µg/mL
MIC [3]: > 128 µg/mL
MIC [2]: > 128 µg/mL
MIC [4]: > 128 µg/mL
MIC [5]: > 128 µg/mL
MIC [6]: > 128 µg/mL

C=C(C)[C@@H]1CCC(C)=C[C@H]1c1c(OC)cc(CCCCC)cc1OC
MIC [1]: > 128 µg/mL
MIC [3]: > 128 µg/mL
MIC [2]: > 128 µg/mL
MIC [4]: > 128 µg/mL
MIC [5]: > 128 µg/mL
MIC [6]: > 128 µg/mL

C=C(C)[C@@H]1CCC(C)=C[C@H]1c1c(O)cc(O)cc1CCCCC
MIC [1]: 1 µg/mL (≈ 3.18 µM)
MIC [3]: 1 µg/mL (≈ 3.18 µM)
MIC [2]: 1 µg/mL (≈ 3.18 µM)
MIC [4]: 1 µg/mL (≈ 3.18 µM)
MIC [5]: 1 µg/mL (≈ 3.18 µM)
MIC [6]: 1 µg/mL (≈ 3.18 µM)

CCCCCc1cc(O)c(C/C=C(\C)CCC=C(C)C)c(OC)c1
MIC [1]: > 128 µg/mL
MIC [3]: > 128 µg/mL
MIC [2]: > 128 µg/mL
MIC [4]: > 128 µg/mL
MIC [5]: > 128 µg/mL
MIC [6]: > 128 µg/mL

CCCCCc1cc(OC)c(C/C=C(\C)CCC=C(C)C)c(OC)c1
MIC [1]: > 128 µg/mL
MIC [3]: > 128 µg/mL
MIC [2]: > 128 µg/mL
MIC [4]: > 128 µg/mL
MIC [5]: > 128 µg/mL
MIC [6]: > 128 µg/mL

CCCCCc1cc(O)c(C/C=C(\C)CCC=C(C)C)c(O)c1C(=O)OCCc1ccccc1
MIC [1]: > 128 µg/mL
MIC [3]: > 128 µg/mL
MIC [2]: > 128 µg/mL
MIC [4]: > 128 µg/mL
MIC [5]: > 128 µg/mL
MIC [6]: > 128 µg/mL

C=C(C)[C@@H]1CCC(C)=C[C@H]1c1c(O)cc(CCCCC)cc1OC
MIC [1]: > 128 µg/mL
MIC [3]: > 128 µg/mL
MIC [2]: > 128 µg/mL
MIC [4]: > 128 µg/mL
MIC [5]: > 128 µg/mL
MIC [6]: > 128 µg/mL

C=C(C)C1CCC(C)=CC1c1c(CCCCC)cc(O)c([C@@H]2C=C(C)CC[C@H]2C(=C)C)c1O (some centres not stated)
MIC [1]: > 128 µg/mL
MIC [3]: > 128 µg/mL
MIC [2]: > 128 µg/mL
MIC [4]: > 128 µg/mL
MIC [5]: > 128 µg/mL
MIC [6]: > 128 µg/mL

CCCCCc1cc(O)cc(O)c1C/C=C(\C)CCC=C(C)C
MIC [1]: 2 µg/mL (≈ 6.32 µM)
MIC [3]: 1 µg/mL (≈ 3.16 µM)
MIC [2]: 0.5 µg/mL (≈ 1.58 µM)
MIC [4]: 1 µg/mL (≈ 3.16 µM)
MIC [5]: 2 µg/mL (≈ 6.32 µM)

CCCCCc1cc(OC(C)=O)c(C/C=C(\C)CCC=C(C)C)c(OC(C)=O)c1
MIC [1]: > 128 µg/mL
MIC [3]: > 128 µg/mL
MIC [2]: > 128 µg/mL
MIC [4]: > 128 µg/mL
MIC [5]: > 128 µg/mL
MIC [6]: > 128 µg/mL

C=C(C)[C@@H]1CCC(C)=C[C@H]1c1c(OC(C)=O)cc(CCCCC)cc1OC(C)=O
MIC [1]: > 128 µg/mL
MIC [3]: > 128 µg/mL
MIC [2]: > 128 µg/mL
MIC [4]: > 128 µg/mL
MIC [5]: > 128 µg/mL
MIC [6]: > 128 µg/mL

C=C(C)[C@@H]1CCC(C)=C[C@H]1c1c(O)cc(CCCCC)c(C(=O)OCCc2ccccc2)c1O
MIC [1]: > 128 µg/mL
MIC [3]: > 128 µg/mL
MIC [2]: > 128 µg/mL
MIC [4]: > 128 µg/mL
MIC [5]: > 128 µg/mL
MIC [6]: > 128 µg/mL

CCCCCc1cc(O)c2c(c1)OC(C)(CCC=C(C)C)C=C2 (configuration not stated) [CANNABICHROMENE]
MIC [1]: 2 µg/mL (≈ 6.36 µM)
MIC [3]: 2 µg/mL (≈ 6.36 µM)
MIC [2]: 1 µg/mL (≈ 3.18 µM)
MIC [4]: 2 µg/mL (≈ 6.36 µM)
MIC [5]: 2 µg/mL (≈ 6.36 µM)
MIC [6]: 2 µg/mL (≈ 6.36 µM)

C=C(C)[C@@H]1CCC(C)=C[C@H]1c1c(O)cc(CCCCC)c(C(=O)O)c1O [CANNABIDIOLIC ACID]
MIC [1]: 2 µg/mL (≈ 5.58 µM)
MIC [3]: 2 µg/mL (≈ 5.58 µM)
MIC [2]: 2 µg/mL (≈ 5.58 µM)
MIC [4]: 2 µg/mL (≈ 5.58 µM)
MIC [5]: 2 µg/mL (≈ 5.58 µM)
MIC [6]: 2 µg/mL (≈ 5.58 µM)

C=C(C)[C@@H]1CCC(C)=C[C@H]1c1c(O)cc(CCCCC)cc1O [CANNABIDIOL]
MIC [1]: 1 µg/mL (≈ 3.18 µM)
MIC [3]: 1 µg/mL (≈ 3.18 µM)
MIC [2]: 1 µg/mL (≈ 3.18 µM)
MIC [4]: 0.5 µg/mL (≈ 1.59 µM)
MIC [5]: 1 µg/mL (≈ 3.18 µM)
MIC [6]: 1 µg/mL (≈ 3.18 µM)

CCCCCc1cc(O)c(C/C=C(\C)CCC=C(C)C)c(O)c1C(=O)O [CANNABIGEROLIC ACID]
MIC [1]: 4 µg/mL (≈ 11.1 µM)
MIC [3]: 2 µg/mL (≈ 5.55 µM)
MIC [2]: 4 µg/mL (≈ 11.1 µM)
MIC [4]: 4 µg/mL (≈ 11.1 µM)
MIC [5]: 2 µg/mL (≈ 5.55 µM)
MIC [6]: 4 µg/mL (≈ 11.1 µM)

CCCCCc1cc(O)c(C/C=C(\C)CCC=C(C)C)c(O)c1 [CANNABIGEROL]
MIC [1]: 1 µg/mL (≈ 3.16 µM)
MIC [3]: 1 µg/mL (≈ 3.16 µM)
MIC [2]: 1 µg/mL (≈ 3.16 µM)
MIC [4]: 1 µg/mL (≈ 3.16 µM)
MIC [5]: 2 µg/mL (≈ 6.32 µM)
MIC [6]: 1 µg/mL (≈ 3.16 µM)

CCCCCc1cc(O)c2c(c1)OC(C)(C)c1ccc(C)cc1-2 [CANNABINOL]
MIC [1]: 1 µg/mL (≈ 3.22 µM)
MIC [3]: 1 µg/mL (≈ 3.22 µM)
MIC [2]: 1 µg/mL (≈ 3.22 µM)
MIC [4]: 1 µg/mL (≈ 3.22 µM)
MIC [5]: 1 µg/mL (≈ 3.22 µM)

CCCCCc1cc(O)c(C/C=C(\C)CCC(O)C(C)(C)O)c(O)c1 (configuration not stated) [CARMAGEROL]
MIC [1]: 32 µg/mL (≈ 91.3 µM)
MIC [3]: 32 µg/mL (≈ 91.3 µM)
MIC [2]: 16 µg/mL (≈ 45.6 µM)
MIC [4]: 16 µg/mL (≈ 45.6 µM)
MIC [5]: 16 µg/mL (≈ 45.6 µM)
MIC [6]: 32 µg/mL (≈ 91.3 µM)

CCCCCc1cc2c(c(O)c1C(=O)O)[C@@H]1C=C(C)CC[C@H]1C(C)(C)O2 [DELTA9-TETRAHYDROCANNABINOLIC ACID A]
MIC [1]: 8 µg/mL (≈ 22.3 µM)
MIC [3]: 4 µg/mL (≈ 11.2 µM)
MIC [2]: 8 µg/mL (≈ 22.3 µM)
MIC [4]: 4 µg/mL (≈ 11.2 µM)
MIC [5]: 8 µg/mL (≈ 22.3 µM)
MIC [6]: 4 µg/mL (≈ 11.2 µM)

CCCCCc1cc(O)c2c(c1)OC(C)(C)[C@@H]1CCC(C)=C[C@@H]21 [DRONABINOL]
MIC [1]: 2 µg/mL (≈ 6.36 µM)
MIC [3]: 1 µg/mL (≈ 3.18 µM)
MIC [2]: 1 µg/mL (≈ 3.18 µM)
MIC [4]: 1 µg/mL (≈ 3.18 µM)
MIC [5]: 2 µg/mL (≈ 6.36 µM)
MIC [6]: 0.5 µg/mL (≈ 1.59 µM)

CC[C@H]1OC(=O)[C@H](C)[C@@H](O[C@H]2C[C@@](C)(OC)[C@@H](O)[C@H](C)O2)[C@H](C)[C@@H](O[C@@H]2O[C@H](C)C[C@H](N(C)C)[C@H]2O)[C@](C)(O)C[C@@H](C)C(=O)[C@H](C)[C@@H](O)[C@]1(C)O [ERYTHROMYCIN]
MIC [1]: 0.25 µg/mL (≈ 0.341 µM)
MIC [3]: 64 µg/mL (≈ 87.2 µM)
MIC [2]: > 128 µg/mL
MIC [4]: 0.25 µg/mL (≈ 0.341 µM)
MIC [5]: > 128 µg/mL
MIC [6]: > 128 µg/mL

CCn1cc(C(=O)O)c(=O)c2cc(F)c(N3CCNCC3)cc21 [NORFLOXACIN]
MIC [1]: 32 µg/mL (≈ 100 µM)
MIC [3]: 1 µg/mL (≈ 3.13 µM)
MIC [2]: 4 µg/mL (≈ 12.5 µM)
MIC [4]: 1 µg/mL (≈ 3.13 µM)
MIC [5]: 0.5 µg/mL (≈ 1.57 µM)
MIC [6]: 128 µg/mL (≈ 401 µM)

Cc1onc(-c2ccccc2)c1C(=O)N[C@@H]1C(=O)N2[C@@H]1SC(C)(C)[C@@H]2C(=O)O [OXACILLIN]
MIC [1]: 0.25 µg/mL (≈ 0.623 µM)
MIC [3]: 0.25 µg/mL (≈ 0.623 µM)
MIC [2]: 128 µg/mL (≈ 319 µM)
MIC [4]: 0.125 µg/mL (≈ 0.311 µM)
MIC [5]: 32 µg/mL (≈ 79.7 µM)
MIC [6]: > 128 µg/mL

Oc1cccc(O)c1 [RESORCINOL]
MIC [1]: > 256 µg/mL
MIC [3]: > 256 µg/mL
MIC [2]: > 256 µg/mL
MIC [4]: > 256 µg/mL
MIC [5]: > 256 µg/mL
MIC [6]: > 256 µg/mL

CN(C)[C@@H]1C(O)=C(C(N)=O)C(=O)[C@@]2(O)C(O)=C3C(=O)c4c(O)cccc4[C@@](C)(O)[C@H]3C[C@@H]12 [TETRACYCLINE]
MIC [1]: 0.25 µg/mL (≈ 0.563 µM)
MIC [3]: 0.25 µg/mL (≈ 0.563 µM)
MIC [2]: 128 µg/mL (≈ 288 µM)
MIC [4]: 0.25 µg/mL (≈ 0.563 µM)
MIC [5]: 0.125 µg/mL (≈ 0.281 µM)
MIC [6]: 0.125 µg/mL (≈ 0.281 µM)

CCCCCc1cc(O)cc(O)c1 [WHILE OLIVETOL]
MIC [1]: 64 µg/mL (≈ 355 µM)
MIC [3]: 64 µg/mL (≈ 355 µM)
MIC [2]: 64 µg/mL (≈ 355 µM)
MIC [4]: 128 µg/mL (≈ 710 µM)
MIC [5]: 64 µg/mL (≈ 355 µM)
MIC [6]: 64 µg/mL (≈ 355 µM)
